Activity calls are given as the source filed them. The rule behind the calls is not given here.
Columns and labels:
[1] = system: PC-3M; experiment: (§1) Cytotoxicity in human PC3M cells assessed as inhibition of cell proliferation upto 50 uM after 3 days by MTT assay; format: functional
Summary of the method: (§2)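 Metastatic variant PC3-M human prostate cancer cells in exponential growth exposed 3 days to 0−50 μM of each racemate or enantiomer; viability by MTT, absorbance at 540 nm. CC50 derived from the concentration-response. For the 50 μM readout, absorbance at 72 h compared with untreated cells at the start (t = 0 h).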

[2] = Cytotoxicity in human PC3M cells assessed as inhibition of cell proliferation after 3 days by MTT assay; format: functional; settings: PC-3M, 72 h; summary of the method: as §2
[3] = as §1; format: functional, PC-3M; summary of the method: as §2
[4] = system: PC-3M; experiment: Inhibition of MMP-2 mRNA expression in human PC3M cells at 3 uM after 3 days by qRT-PCR analysis relative to untreated control; format: functional; settings: 72 h

| Structure (SMILES) | inhibition [1] | CC50 [2] | fold change (FC) [3] | inhibition at 3 µM [4] |
| --- | --- | --- | --- | --- |
| CC1(C)C=Cc2cc(C3CC(=O)c4ccc(O)cc4O3)ccc2O1 (racemic) | Active |  |  |  |
| COc1c(CC=C(C)C)cc([C@H]2CC(=O)c3ccc(O)cc3O2)cc1CC=C(C)C | Active | 46 µM |  |  |
| CC(C)=CCc1cc([C@@H]2CC(=O)c3ccc(O)cc3O2)ccc1O | Active |  |  |  |
| COc1c(CC=C(C)C)cc(C2CC(=O)c3ccc(O)cc3O2)cc1CC=C(C)C (racemic) | Active | 33 µM |  |  |
| COc1c(CC=C(C)C)cc([C@@H]2CC(=O)c3ccc(O)cc3O2)cc1CC=C(C)C | Active | 12 µM | 2 |  |
| CC1(C)C=Cc2cc([C@@H]3CC(=O)c4ccc(O)cc4O3)ccc2O1 | Active |  |  |  |
| CC(C)=CCc1cc(C2CC(=O)c3ccc(O)cc3O2)cc2c1OC(C)(C)C=C2 (racemic) | Active | 57 µM |  |  |
| CC(C)=CCc1cc([C@H]2CC(=O)c3ccc(O)cc3O2)ccc1O | Active |  |  |  |
| CC(C)=CCc1cc([C@H]2CC(=O)c3ccc(O)cc3O2)cc2c1OC(C)(C)C=C2 | Active | 42 µM |  | 65% |
| CC(C)=CCc1cc(C2CC(=O)c3ccc(O)cc3O2)ccc1O (racemic) | Active |  |  |  |
| CC1(C)C=Cc2cc([C@H]3CC(=O)c4ccc(O)cc4O3)ccc2O1 | Active |  |  |  |
